According to PubChem BioAssay:
Unmarked numbers belong to inactive results. Inconclusive results are not listed. Calls of active or inactive are those of the source.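 Rule for the calls, unless noted: active = viability at or below 27.92% in each of two runs, the all-compound median minus 4 SD; inconclusive = no clear call, values can overlap the other calls; inactive = the rest.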

What was measured:
[1] = OD615 S. cerevisiae growth inhibition, permissive medium, pilot counter-assay, permissive growth control for S. cerevisiae lifespan shortening project (AID 705;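 active = growth inhibition above 25% in both replicates, a cutoff set 3 SD above the mean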); conditions: OD615, 24 h, at 10 µM, active compounds read high
Summary of the method: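 assay system = Saccharomyces cerevisiae strain carrying genetically modified DeaD replicative-lifespan system | medium = SC raffinose/galactose permissive medium | dosing = 10 µM single dose, 0.25% DMSO | schedule = 24 h compound exposure at 30 °C after 4 h pre-growth | measured by = OD at 615 nm | read-out basis = growth inhibition from lowered OD615 after 24 h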

[2] = Restrictive medium S. cerevisiae growth inhibition, OD615, pilot screen of yeast lifespan reduction project, restrictive growth control (AID 706;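 active = growth inhibition above a set limit, 3 SD over mean compound inhibition, in both replicates, cut at about 43% in these data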;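 note: modified DeaD lifespan yeast strain shifted to restrictive glucose medium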); conditions: OD615, 48 h, at 10 µM, active compounds read high
Summary of the method: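 Buffer or medium: CSMM-D glucose medium. Material: genetically modified Saccharomyces cerevisiae, DeaD replicative lifespan assay strain. Times: 48 h compound exposure at 30 °C. Measured by: optical density at 615 nm.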

[3] = viability gain of MRP-1-high H69AR cells under doxorubicin, pilot screen, MRP-1 activator project, CellTiter-Glo, duplicate (AID 807;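 active = viability increase at or above a cutoff of the median across tested compounds plus 3 SD, cut at about 8.5% in these data, passing the limit was not always enough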;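 note: compound pretreatment 18-22 h then 72 h combined with doxorubicin; 0% = doxorubicin alone and 100% = vehicle without doxorubicin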); conditions: H69AR viability with doxorubicin, CellTiter-Glo luminescence; at 10 µM; active compounds read high
[4] = growth suppression of beta-catenin knockout HCT116, pilot screen, human colon tumor cells (AID 823;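 active = cell viability at or below a set limit in both duplicate runs, the limit being the all-compound median minus 4 SD, cut at about 23% in these data, passing the limit was not always enough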;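 note: 0% = wells killed by 20 µM Hyamine and 100% = untreated DMSO cell wells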); conditions: CellTiter-Glo, 60 h, at 10 µM, active compounds read low
[5] = growth suppression of PTEN-deleted HCT116, pilot screen, cell-based, HCT116 clonal line, CellTiter-Glo (AID 824); conditions: 60 h, at 10 µM, active compounds read low;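 note: 0% = 20 µM Hyamine control and 100% = vehicle cell control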
[6] = inhibitors of the yeast RAM network, pilot screen, dse1pr::URA3 reporter, 5-FOA selection (AID 869;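 active = inhibition over a set limit, the all-compound mean plus 3 SD, in both replicate runs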;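 note: 0% = DMSO wells with no growth and 100% = 10 µM 1-NA-PP1 with full growth; RAM network block rescues cells from 5-FOA so hits raise OD615 growth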); conditions: S. cerevisiae dse1pr::URA3 5-FOA growth, OD615, 2 d; at 10 µM; active compounds read high; strain carries analog-sensitive mutant Cbk1 kinase
[7] = RAM signaling pathway blockade in yeast – S. cerevisiae, Pdr1DBD-CYC8 efflux-inhibited sensitized strain, primary screen (AID 1298;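 active = RAM network inhibition above 8.4% in each of two replicates, 3 SD over the compound average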;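 note: 0% = DMSO untreated cells without growth and 100% = 10 µM 1-NA-PP1 full growth; higher means more yeast growth rescued from 5-FOA killing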); conditions: S. cerevisiae cbk1-as DSE1-URA3 strain, 5-FOA growth OD615, 2 d; at 50 µM; active compounds read high

Row | Compound | growth inhibition [1] [%] | growth inhibition [2] | viability increase [3] [%] | viability [4] [%] | viability [5] [%] | inhibition [6] [%] | RAM network inhibition [7] [%]
1 | CC1CCN(C(=O)CN2C(=O)C(=O)c3ccccc32)CC1 | 3.92 | -0.215% | -5.16 | 100 | 97.1 | 1.33 | 3.27
2 | CNC(=O)c1nnc(Cc2ccc(F)cc2)o1 | 2.65 | 1.31% | -0.04 | 93.8 | 98.9 | 0.195 | 2.48
3 | CCOC(=O)N1CCN(C(=O)CSc2nnc(-c3ccc(C)c(C)c3)o2)CC1 | -1.67 | 1.73% | -2.44 | 111 | 97.4 | 2.31 | 4.67
4 | Cn1nc(-c2ccc(Cl)cc2)c2cc(C(=O)N3CCOCC3)sc21 | -6.13 | 4.78% | -5.6 | 89.4 | 80.5 | 1.29 | 3.38
5 | CCCN1CCN(C(=O)CCCn2c(C)c3cnn(-c4ccccc4)c(=O)c3c2C)CC1 | -10.1 | -6.09% | -2.94 | 102 | 105 | -0.215 | 3.77
6 | CCOC(=O)CSc1nc2sc(C(=O)O)c(C)c2c(=O)[nH]1 | 0.2 | -4.45% | -1.82 | 102 | 103 | 1.92 | 3.85
7 | O=C(CCCCn1c(=O)[nH]c2ccccc2c1=O)NC1CCN(Cc2ccccc2)CC1 | -14.6 | -22.8% | -0.32 | 91.4 | 89 | 0.41 | 0.63
8 | COc1ccc(CNC(=O)CCCNS(=O)(=O)c2cccc3nonc23)cc1 | 1.99 | -22.1% | -2.08 | 92.3 | 96.7 | 1.31 | 7.37
9 | COc1ccc(CNc2ccc3cn[nH]c3c2)c(OC)c1OC | -1.74 | 1.43% | -2.25 | 74.7 | 79.7 | -0.465 | 9.01
10 | CC1Cc2ccccc2N1C(=O)CSC1=NCCS1 (stereo not drawn) | 7.58 | 50.5% (active) | -6.91 | 92.6 | 95.2 | 2.67 | 6.64
11 | Cc1ccc(Cl)cc1NC(=O)Cn1cc2c(n1)CCCC2 | -3.65 | 8.66% | -2.72 | 110 | 97 | -0.18 | 0.23
12 | COc1ccc(NS(=O)(=O)c2ccc(OC)c(OC)c2)cc1OC | -7.13 | 4.59% | 0.52 | 92 | 90.7 | 0.335 | 0
13 | Cc1cc(C(=O)NCc2ccc3c(c2)OCO3)n(-c2ccccc2)n1 | -8.49 | -5.84% | -0.01 | 92.2 | 96.3 | 0.985 | 4.44
14 | O=C(CCS(=O)(=O)c1cccc2nonc12)N1CCCc2ccccc21 | -10.4 | -22.1% | -4.61 | 92.8 | 92.9 | 2.08 | 8.49
15 | COC(=O)C1C(C(C)C)N(c2ccccc2)OC1(C)O (stereo not drawn) | -11.8 | -7.98% | -4.25 | 103 | 96.9 | 0.93 | 1.66
16 | c1ccc(-c2ccc(-c3nc(-c4ccncc4)no3)cc2)cc1 | 14.4 | 14.4% | 2.99 | 66.4 | 82.5 | 1.32 | 2.1
17 | CN(Cc1ccccc1)C(=O)CCS(=O)(=O)c1ccc2c(c1)n(C)c(=O)c(=O)n2C | -4.66 | -4.58% | 0.66 | 95.7 | 100 | 1.23 | 4.6
18 | Cc1c(C(=O)N2CCN(C(=O)c3ccco3)CC2)sc2nc(-c3ccc(F)cc3)cn12 | -0.195 | 3.62% | -2.53 | 91.8 | 89.3 | 0.195 | 3.7
19 | N#CCCN1CCN(S(=O)(=O)c2ccc(S(=O)(=O)N3CCCC3)cc2)CC1 | 0.995 | 7.04% | 1.73 | 101 | 104 | 1.29 | 8.15
20 | COc1cc(C2C(C(=O)c3cccs3)=C(O)C(=O)N2Cc2ccco2)cc(OC)c1OC (stereo not drawn) | -6.95 | -3.81% | -4.93 | 93.1 | 92.4 | 2.94 | 5
21 | Cc1ccccc1NC(=O)CN(C)S(=O)(=O)c1cccc2cccnc12 | -2.9 | -1.7% | -0.34 | 105 | 95.7 | 1.74 | 2.49
22 | COC(=O)c1c(S(N)(=O)=O)c2ccccc2n1C | -2.33 | 2.71% | -1.28 | 100 | 102 | 1.06 | 4.32
23 | O=C(Nc1ccc2c(c1)OCO2)c1ccncc1 | -10.6 | 0.215% | -0.85 | 87.9 | 90.1 | 0.205 | 3.42
24 | O=C(Cn1ncc2c(=O)oc3ccccc3c21)N(Cc1ccco1)C1CCCCC1 | -4.29 | -1.01% | -4.59 | 92.5 | 94.6 | 2.71 | 5.12
